In ChEMBL document CHEMBL1137002, “Synthesis and electrochemistry of 2-ethenyl and 2-ethanyl derivatives of 5-nitroimidazole and antimicrobial activity against Giardia lamblia” (J Med Chem, 2009):
pEC50, pIC50: −log10 of the molar value. Active and inactive are the calls of the source. The calls are words filed in the database; no cut-off is given here.

What was measured:
HeLa = assay: Cytotoxicity against human HeLa cells after 2 days by Alamar blue assay; format: cell-based; details: 48 h
Giardia intestinalis [1] = assay: Antigiardial activity against Giardia lamblia trophozoites isolates after 2 days by bactiter-glo viability assay; format: functional, organism-based; details: Giardia duodenalis, 48 h; for EC50: read-out: pEC50 (converted); for pEC50: read-out: EC50
[2] = Therapeutic index, ratio of IC50 for human HeLa cells to EC50 for Giardia lamblia trophozoites isolates; format: cell-based; details: read-out: Ratio IC50/EC50
Giardia intestinalis [3] = assay: Antigiardial activity against metronidazole-resistant Giardia lamblia isolate 106 trophozoite after 2 days by bactiter-glo viability assay; format: functional, organism-based; details: Giardia duodenalis, isolate 106, 48 h
Summary of the method: (§1)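 Trophozoites from mid-log cultures in TYI-S-33 with 10% bovine serum and 1 mg/mL bovine bile, grown anaerobically. Mz-resistant lines kept on 50 μM Mz but grown without it for 2–3 days beforehand. 1000–2000 cells/well, 1:3 serial dilutions, final 20 μM to 0.4 nM. 2 days at 37 °C anaerobically. ATP luminescence read-out. EC50 taken by graphic extrapolation of concentration–response curves. Mean ± SE of three experiments.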

Giardia intestinalis [4] = assay: Antigiardial activity against metronidazole-resistant Giardia lamblia isolate 713 trophozoite after 2 days by bactiter-glo viability assay; format: functional, organism-based; details: Giardia duodenalis, isolate 713, 48 h; summary of the method: as §1
Giardia intestinalis [5] = assay: Antigiardial activity against metronidazole-sensitive Giardia lamblia isolate 106 trophozoite after 2 days by bactiter-glo viability assay; format: functional, organism-based; details: Giardia duodenalis, isolate 106, 48 h; summary of the method: as §1
Giardia intestinalis [6] = assay: Antigiardial activity against metronidazole-sensitive Giardia lamblia isolate 713 trophozoite after 2 days by bactiter-glo viability assay; format: functional, organism-based; details: Giardia duodenalis, isolate 713, 48 h; summary of the method: as §1
Mus musculus = assay: Toxicity in C57BL/6 mouse at 10 mg/kg, po after 3 days; format: organism-based; parameters: dose 10 mg/kg, route oral; details: in vivo, 72 h
Summary of the method: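 G. lamblia GS/M-infected adult C57BL/6 mice were watched for clinically observable untoward effects across the 3-day treatment period, which consisted of five oral gavage doses at 10 mg/kg in methylcellulose/PBS given from day 2 after infection.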

Giardia intestinalis [7] = assay: Antigiardial activity against Giardia lamblia GS/M trophozoites infected in C57BL/6 mouse assessed as reduction in live trophozoite number in small intestine at 2 mg/kg, po administered as 5 doses for 3 days; format: functional, organism-based; parameters: dose 2 mg/kg; details: Giardia duodenalis
Summary of the method: (§2)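 Adult C57BL/6 mice infected orally with G. lamblia GS/M trophozoites; from 2 days post-infection, five oral gavage doses over 3 days (10 or 2 mg/kg), with controls given methylcellulose/PBS vehicle. Day 5: whole small intestine opened, placed in PBS on ice 10 min, shaken, and live trophozoites counted by hemocytometer under phase contrast. Mean ± SE of 3–7 animals; t test versus vehicle controls, p < 0.05.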

Giardia intestinalis [8] = assay: Antigiardial activity against Giardia lamblia GS/M trophozoites infected in C57BL/6 mouse assessed as reduction in live trophozoite number in small intestine at 10 mg/kg, po administered as 5 doses for 3 days relative to control; format: functional; details: Giardia duodenalis; summary of the method: as §2
Giardia intestinalis [9] = assay: Antigiardial activity against Giardia lamblia GS/M trophozoites infected in C57BL/6 mouse assessed as parasite eradication in small intestine at 10 mg/kg, po administered as 5 doses for 3 days; format: functional, organism-based; parameters: dose 10 mg/kg; details: Giardia duodenalis; summary of the method: as §2

Compound | pIC50 (HeLa) | EC50 (Giardia intestinalis [1]) | selectivity ratio [2] | pEC50 (Giardia intestinalis [1]) | pEC50 (Giardia intestinalis [3]) | pEC50 (Giardia intestinalis [4]) | pEC50 (Giardia intestinalis [5]) | pEC50 (Giardia intestinalis [6]) | Activity (Mus musculus) | Activity (Giardia intestinalis [7]) | Activity (Giardia intestinalis [8]) | Activity (Giardia intestinalis [9])
Cn1c([N+](=O)[O-])cnc1/C=C/c1cccc(Cl)c1 | 4.52 | 21.9 nM | 1380 |  |  |  |  |  |  |  |  | 
Cn1c([N+](=O)[O-])cnc1/C=C/c1ccc2c(c1)OCO2 | 4.13 | 69.2 nM | 1070 | 7.16 |  |  |  |  |  |  |  | 
Cn1c([N+](=O)[O-])cnc1/C=C/c1ccccc1-c1ccccc1 | < 4.00 | 851 nM | > 117 |  | 6.27 | 6.46 | 5.91 | 5.34 |  |  |  | 
Cn1c([N+](=O)[O-])cnc1CCc1ccc(Br)cc1 |  | 1150 nM | 85 | 5.94 |  |  |  |  |  |  |  | 
Cc1ccc(C(Br)C(Br)c2ncc([N+](=O)[O-])n2C)cc1 (configuration not stated) | 4.95 | 64.6 nM | 174 |  |  |  |  |  |  |  |  | 
CCOC(OCC)c1ccc(/C=C/c2ncc([N+](=O)[O-])n2C)cc1 |  | 52.5 nM | 1860 |  | 7.19 | 7.49 | 6.70 | 6.15 |  |  |  | 
Cn1c([N+](=O)[O-])cnc1/C=C/c1cccc(I)c1 |  | 93.3 nM | 339 |  |  |  |  |  |  |  |  | 
Cn1c([N+](=O)[O-])cnc1/C=C/c1ccc(Br)cc1 | 4.14 | 49 nM | 1480 |  | 7.14 | 8.09 | 6.70 | 7.04 | Non-toxic | inactive | inactive | 
Cn1c([N+](=O)[O-])cnc1/C=C/c1ccco1 |  | 33.9 nM | 2750 |  | 7.45 | 7.69 | 6.44 | 6.31 | Non-toxic |  | Active | Active
Cc1ccccc1/C=C/c1ncc([N+](=O)[O-])n1C |  | 69.2 nM | 1350 |  |  |  |  |  |  |  |  | 
CC(=O)OC(c1ccc(C)cc1)C(OC(C)=O)c1ncc([N+](=O)[O-])n1C (configuration not stated) | < 4.00 | 316 nM | > 319 |  | 6.29 | 6.76 | 5.51 | 5.29 |  |  |  | 
Cc1ccc(/C=C/c2ncc([N+](=O)[O-])n2C)cc1 | < 4.00 | 162 nM |  |  |  |  |  |  |  |  |  | 
Cn1c([N+](=O)[O-])cnc1/C=C/c1ccsc1 | < 4.00 | 97.7 nM | > 1020 |  | 7.04 | 7.61 | 6.41 | 5.98 | Non-toxic |  |  | 
Cn1c([N+](=O)[O-])cnc1C(Br)C(Br)c1ccc(Br)cc1 (configuration not stated) | 5.10 | 347 nM | 23 |  | 6.67 | 6.74 | 5.54 | 6.32 |  |  |  | 
Cc1cccc(/C=C/c2ncc([N+](=O)[O-])n2C)c1 | 4.51 | 39.8 nM | 776 |  |  |  |  |  |  |  |  | 
Cn1c([N+](=O)[O-])cnc1/C=C/c1cccs1 | 4.04 | 81.3 nM | 1120 |  |  |  |  |  |  |  |  | 
Cc1ccc(C(O)C(O)c2ncc([N+](=O)[O-])n2C)cc1 (configuration not stated) | < 4.00 | 832 nM | > 120 |  |  |  |  |  |  |  |  | 

Compound | pIC50 (HeLa) | EC50 (Giardia intestinalis [1]) | selectivity ratio [2] | pEC50 (Giardia intestinalis [1]) | pEC50 (Giardia intestinalis [3]) | pEC50 (Giardia intestinalis [4]) | pEC50 (Giardia intestinalis [5]) | pEC50 (Giardia intestinalis [6]) | Activity (Mus musculus) | Activity (Giardia intestinalis [7]) | Activity (Giardia intestinalis [8]) | Activity (Giardia intestinalis [9])
CC(=O)OC(c1ccc(Br)cc1)C(OC(C)=O)c1ncc([N+](=O)[O-])n1C (configuration not stated) |  | 224 nM | 436 |  |  |  |  |  |  |  |  | 
COc1ccc(/C=C/c2ncc([N+](=O)[O-])n2C)c(OC)c1OC | < 4.00 | 617 nM | > 162 |  |  |  |  |  |  |  |  | 
Cn1c([N+](=O)[O-])cnc1/C=C/c1ccccc1Cl | < 4.00 | 72.4 nM | > 1380 |  | 7.22 | 7.52 | 6.60 | 6.94 |  |  |  | 
Cn1c([N+](=O)[O-])cnc1/C=C/c1ccc(Cl)cc1 | 4.04 | 52.5 nM | 1740 |  | 7.14 | 7.44 | 6.59 | 6.84 |  |  |  | 
Cn1c([N+](=O)[O-])cnc1/C=C/c1ccc(OC(F)(F)F)cc1 | 4.08 | 741 nM | 112 |  |  |  |  |  |  |  |  | 
Cn1c([N+](=O)[O-])cnc1/C=C/c1cccc2ccccc12 | 4.00 |  | 1000 | 7.00 |  |  |  |  |  |  |  | 
Cc1cc(C)c(/C=C/c2ncc([N+](=O)[O-])n2C)c(C)c1 |  | 339 nM | 32 |  | 6.69 | 6.64 | 6.37 | 5.89 |  |  |  | 
COc1cccc(/C=C/c2ncc([N+](=O)[O-])n2C)c1 | < 4.00 | 155 nM | > 646 |  |  |  |  |  |  |  |  | 
Cn1c([N+](=O)[O-])cnc1/C=C/c1ccc(Cl)cc1Cl | < 4.00 | 234 nM | > 427 |  |  |  |  |  |  |  |  | 
Cn1c([N+](=O)[O-])cnc1/C=C/c1ccccc1I | < 4.00 | 60.3 nM | > 1660 |  |  |  |  |  |  |  |  | 
Cn1c([N+](=O)[O-])cnc1/C=C/c1ccccc1 | < 4.00 | 38.9 nM | > 2570 |  | 7.26 | 7.69 | 6.40 | 6.28 | Non-toxic |  | Active | Active
Cn1c([N+](=O)[O-])cnc1C(O)C(O)c1ccc(Br)cc1 (configuration not stated) | 4.04 | 447 nM | 208 |  |  |  |  |  |  |  |  | 
Cn1c([N+](=O)[O-])cnc1CCc1ccccc1 | < 4.00 | 209 nM | > 474 |  | 6.76 | 6.99 | 5.59 | 5.30 | Non-toxic |  |  | 
Cn1c([N+](=O)[O-])cnc1/C=C/c1cccc(Br)c1 | 4.06 | 46.8 nM | 1860 |  | 7.37 | 7.49 | 6.94 | 6.90 |  |  |  | 
Cn1c([N+](=O)[O-])cnc1/C=C/c1ccc2ccccc2c1 |  | 60.3 nM | 1620 |  |  |  |  |  |  |  |  | 
Cc1ccc(CCc2ncc([N+](=O)[O-])n2C)cc1 | < 4.00 | 282 nM | > 357 |  |  |  |  |  |  |  |  | 
Cn1c([N+](=O)[O-])cnc1/C=C/c1ccccc1Br | 4.14 | 49 nM | 1480 |  | 7.38 | 7.74 | 6.55 | 6.93 |  |  |  | 
